In one assay the test system is Staphylococcus carnosus. The assay is described as follows: Antibacterial activity against Staphylococcus carnosus TM300. The format is functional. The procedure, abridged:
(§1)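 Spot-on-lawn method against each indicator strain, giving MIC. Activity determined at least twice per lantibiotic.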

In assay [1] the test system is Bacillus subtilis. The experiment in a line: Antibacterial activity against Bacillus subtilis JCM 1465 assessed as induction of pore formation-associated efflux of K+ ion by fluorescence assay. The format is functional, organism-based. In outline:
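K+ efflux from B. subtilis JCM 1465T cells exposed to lantibiotic at 10× MIC, measured with potassium-binding benzofuran isophthalate-AM (PBFI). Expressed relative to total K+ released after adding 1 μM nisin (100%). Run twice.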

The subject of assay [2] is Bacillus subtilis. The assay is described as follows: Antibacterial activity against Bacillus subtilis JCM 1465 assessed as dissipation of membrane potential by fluorescence assay. It is filed as functional, organism-based.
For assay [3], the system named is Bacillus subtilis. The experiment in a line: Antibacterial activity against Bacillus subtilis JCM 1465. It is filed as functional. The procedure, abridged: as §1
The test system of a further assay is Micrococcus luteus. The assay is described as follows: Antibacterial activity against Micrococcus luteus IFO 12708. It is filed as functional. In outline:
as §1

For the next assay, the system named is Listeria innocua. The assay is described as follows: Antibacterial activity against Listeria innocua ATCC 33090. The format is functional. In outline:
as §1

The subject of assay [4] is Lactobacillus sakei. The assay is described as follows: Bacteriostatic against Lactobacillus sakei JCM 1157 assessed as decrease in cell viability after 24 hrs by turbidity assay. It is filed as functional. Particulars: Latilactobacillus sakei.
Assay [5] has as its system Bacillus subtilis. The experiment in a line: Antibacterial activity against Bacillus subtilis JCM 1465 assessed as induction of pore formation-associated efflux of ATP by fluorescence assay. The format is functional, organism-based. In outline:
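ATP efflux from B. subtilis JCM 1465T cells treated with lantibiotic at 10× MIC, detected with a Lucifer-HS ATP detection kit. Run twice, representative data shown.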

The test system of assay [6] is Lactobacillus sakei. The assay is described as follows: Antibacterial activity against Lactobacillus sakei JCM 1157. It is filed as functional. To be noted: Latilactobacillus sakei. The procedure, abridged: as §1
For assay [7], the system named is Bacillus subtilis. The assay is described as follows: Antibacterial activity against Bacillus subtilis JCM 1465 assessed as single arrangement of initial stage of septal orientation by microscopy. The format is functional, organism-based. The procedure, abridged:
(§2)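 B. subtilis JCM 1465T treated at 10× MIC for 90 min against an untreated control, then prepared for transmission electron microscopy. Longitudinal and cross sections examined.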

The test system of assay [8] is Lactobacillus sakei. The experiment in a line: Bacteriostatic against Lactobacillus sakei JCM 1157 assessed as lysis of cell after 24 hrs by spectrophotometry. The format is functional. To be noted: Latilactobacillus sakei.
In a further assay the test system is Enterococcus faecalis. The assay is described as follows: Antibacterial activity against Enterococcus faecalis TUA 1344L. It is filed as functional. The procedure, abridged:
as §1

The test system of another assay is Lactococcus lactis. The experiment in a line: Antibacterial activity against Lactococcus lactis ATCC 19435. It is filed as functional. In outline:
as §1

The subject of assay [9] is Bacillus subtilis. The assay is described as follows: Antibacterial activity against Bacillus subtilis JCM 1465 assessed as decrease in bacterial cell wall thickness by microscopy. The format is functional, organism-based. The procedure, abridged: as §2
The subject of assay [10] is Lactiplantibacillus plantarum. The assay is described as follows: Antibacterial activity against Lactobacillus plantarum ATCC 14617. The format is functional. Particulars: ATCC 14917, in the assay text read “ATCC 14917” for “ATCC 14617”. The procedure, abridged:
as §1

A further assay has as its system Cell membrane. The assay is described as follows: Binding affinity to cell membrane of Bacillus subtilis JCM 1465 assessed as dissipation of nisin A-induced membrane potential.
The subject of assay [11] is Bacillus subtilis. The experiment in a line: Antibacterial activity against Bacillus subtilis JCM 1465 assessed as detachment of plasma membrane from cell wall by microscopy. The format is functional, organism-based. In outline:
as §2

≈ marks a conversion by molar mass, not a printed value. Calls of active or inactive are those of the source. The calls are words filed in the database; no cut-off is given here.

Broadly, the MIC is the lowest concentration that inhibits growth of the organism. Low readings indicate greater potency, high ones weaker potency. Consider `C/C=C1\NC(=O)[C@H](Cc2ccccc2)NC(=O)[C@H](C(C)C)NC(=O)[C@H](Cc2ccccc2)NC(=O)[C@H](CCC(N)=O)NC(=O)[C@H](Cc2ccccc2)NC(=O)[C@@H]2CSC[C@@H](C(=O)N[C@@H](CO)C(=O)O)NC(=O)[C@H](CSC[C@@H]3NC(=O)[C@H](C(C)C)NC(=O)[C@@H](NC(=O)[C@@H]4CCCN4C(=O)[C@@H](NC(=O)[C@@H](NC(=O)CNC(=O)[C@H](CO)NC(=O)[C@H](CCCCN)NC(=O)[C@H](CCCCN)NC(=O)[C@@H](N)CCCCN)C(C)C)[C@@H](C)CC)[C@H](C)SC[C@H](NC(=O)[C@H](CC(=O)O)NC(=O)[C@H](Cc4cnc[nH]4)NC3=O)C(=O)N[C@@H](Cc3cnc[nH]3)C(=O)N[C@@H](CCSC)C(=O)N[C@@H](CC(N)=O)C(=O)N2)NC1=O`, for which the MIC in the assay with Staphylococcus carnosus worked out at 0.26 µM (≈ 0.769 µg/mL); in the assay with Bacillus subtilis [3], 0.26 µM (≈ 0.769 µg/mL); in the assay on Micrococcus luteus, 2.08 µM (≈ 6.16 µg/mL); against Listeria innocua, 16.6 µM (≈ 49.2 µg/mL); against Lactobacillus sakei [6], 0.26 µM (≈ 0.769 µg/mL); against Enterococcus faecalis, 4.16 µM (≈ 12.3 µg/mL). Further, the MIC with Lactococcus lactis came out at 0.52 µM (≈ 1.54 µg/mL). For the same compound, the outcome in the assay on Bacillus subtilis [1], in the assay with Bacillus subtilis [2] and in the assay on Bacillus subtilis [5] was inactive. Besides, the result with Lactobacillus sakei [4], in the assay on Bacillus subtilis [7], in the assay with Lactobacillus sakei [8] and with Bacillus subtilis [9] was Active.

Regarding `C=C(NC(=O)[C@@H](NC(=O)[C@H](Cc1cnc[nH]1)NC(=O)[C@@H](NC(=O)[C@H](CO)NC(=O)[C@@H]1CSC(C)[C@@H]2NC(=O)[C@H](C)NC(=O)[C@@H](NC(=O)N(CCCCN)C(=O)[C@H](CCCCN)NC(=O)[C@@H](CCSC)NC(=O)[C@H](CC(N)=O)NC(=O)[C@@H]3CSC(C)[C@H](NC(=O)[C@H](CCCCN)NC(=O)[C@@H]4CSC(C)[C@H](NC(=O)[C@@H]5CSC[C@H](NC(=O)/C(=C/C)NC(=O)[C@@H](N)[C@@H](C)CC)C(=O)N[C@@H](CC(C)C)C(=O)NC(=C)C(=O)N[C@@H](CC(C)C)C(=O)N5)C(=O)N5CCC[C@H]5C(=O)NCC(=O)N4)C(=O)NCC(=O)N[C@@H](C)C(=O)N[C@@H](CC(C)C)C(=O)N[C@H](CCSC)C(=O)NCC(=O)N3)C(C)SC[C@H](NC2=O)C(=O)N[C@@H](Cc2cnc[nH]2)C(=O)N1)[C@@H](C)CC)C(C)C)C(=O)N[C@@H](CCCCN)C(=O)O` (stereo partly specified), the minimal inhibitory concentration (MIC) in assay [10] worked out at 1.04 µM (≈ 3.61 µg/mL); in the assay with Staphylococcus carnosus, 0.016 µM (≈ 0.0555 µg/mL); in the assay on Bacillus subtilis [3], 0.008 µM (≈ 0.0277 µg/mL); against Micrococcus luteus, 0.032 µM (≈ 0.111 µg/mL); against Listeria innocua it was 0.065 µM (≈ 0.225 µg/mL); with Lactobacillus sakei [6], 0.008 µM (≈ 0.0277 µg/mL). The MIC in the assay on Enterococcus faecalis came to 0.26 µM (≈ 0.902 µg/mL); in the assay with Lactococcus lactis, 0.065 µM (≈ 0.225 µg/mL). Besides, the outcome in the assay with Cell membrane, with Bacillus subtilis [1], with Bacillus subtilis [11] and in the assay with Bacillus subtilis [5] was Active.

Source of the values: ChEMBL document CHEMBL1649563, “Nukacin ISK-1, a bacteriostatic lantibiotic” (2009).
